# From PubChem BioAssay
# PGE2 EP2 inh = blocks the human prostaglandin E2 receptor EP2; P43116; C6 glioma cells expressing human EP2, cAMP TR-FRET; cells stimulated with saturating PGE2; inhibition, % at 25 µM; 260,000 compounds, 0.52% hits; AID 1422;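 active = percent inhibition above 40 after rounding to a whole number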;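 note: rat C6 glioma host cells with rolipram phosphodiesterase inhibitor present; the protocol text gives 20 µM as final concentration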
# GPR7 antag = antagonists of human GPR7 (neuropeptides B/W receptor 1) | P48145 | GPR7-expressing cells, fluorescence antagonist assay | inhibition, % at 4.4 µM | 290,000 compounds, 1.1% hits | AID 1861; in the data active = inhibition above about 16%, passing the limit was not always enough;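 note: cells stimulated with the agonist NPW; 0% = agonist with vehicle and 100% = vehicle without agonist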
# EP2 mod = EP2 receptor (human) modulation; EP2-expressing cells, cAMP HTRF FRET, PGE2 co-stimulation; induction, % at 25 µM; 260,000 compounds, 0.83% hits;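 active = compounds whose cAMP rise, as percent of the full-agonist control response, exceeds 60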;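 note: rat C6 glioma line stably carrying human EP2 under a CMV promoter; the protocol text gives 20 µM as final concentration; 100% = response of wells given 1 µM PGE2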
# CHO parental Ca = signal in parental CHO cells, OX1R antagonist counter-screen | parental CHO-K1, ATP-induced calcium, Fluo-8 fluorescence | inhibition, % at 5.6 µM | 330,000 compounds, 0.63% hits | AID 463079;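 active = inhibition above that plate's mean sample inhibition plus 3 SD, cut at about 26% in these data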;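 note: 0% = ATP-challenged DMSO wells and 100% = DMSO wells without ATP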
#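 material = parental CHO cells | also added = ATP as calcium-mobilizing challenge | dosing = single point at 5.6 µM | detection = intracellular calcium via Fluo-8 no-wash fluorescent dye | read-out = % inhibition | benchmarks = low control ATP plus DMSO, high control DMSO only | repeats = one well per compound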
# OX1R antag-1 = antagonists of human orexin 1 receptor (OX1R); inhibition, % at 6.6 µM; OX1R-expressing cells, FRET antagonist read-out; 330,000 compounds, 1.8% hits; AID 485270; in the data active = inhibition mostly above about 38%, no sharp cut-off; inactive = mostly below about 40%;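 note: 0% = agonist challenge alone and 100% = reference antagonist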
# Target sequence (O43613 whole entry, looked up): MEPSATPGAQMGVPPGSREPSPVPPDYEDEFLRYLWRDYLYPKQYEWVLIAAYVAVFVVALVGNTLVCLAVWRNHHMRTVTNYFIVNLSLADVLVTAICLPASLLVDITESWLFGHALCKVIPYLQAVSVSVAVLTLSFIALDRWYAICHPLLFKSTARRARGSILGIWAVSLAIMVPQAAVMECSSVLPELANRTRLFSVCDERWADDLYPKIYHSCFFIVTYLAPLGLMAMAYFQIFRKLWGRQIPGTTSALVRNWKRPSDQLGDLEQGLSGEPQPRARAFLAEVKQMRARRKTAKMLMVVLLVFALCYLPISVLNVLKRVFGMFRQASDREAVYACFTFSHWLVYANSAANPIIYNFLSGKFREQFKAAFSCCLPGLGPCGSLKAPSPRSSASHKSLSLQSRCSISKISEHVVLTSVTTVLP
# OX1R antag-2 = blocks the human orexin 1 receptor | CHO/OX1R cells, Fluo-8 calcium fluorescence, orexin A | AID 434989 | inhibition, % at 5 µM | 330,000 compounds, 0.43% hits;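 active = inhibition above its plate's threshold, mean inhibition of all tested compounds on the plate plus 3 SD, cut at about 37% in these data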;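 note: 0% = orexin A challenge wells and 100% = SB-334867-A antagonist wells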
# EP2 confirm = EP2 receptor cAMP induction, counter-screens negative; shares compounds with EP2 mod; C6 glioma EP2 cells, cAMP HTRF induction; plus low (about EC15) PGE2 agonist; calls only at 20 µM (by protocol); 1,300 compounds, 47% hits; AID 1080;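 active = cAMP induction above 50% in the main assay while under 30% in all four parallel counter assays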;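 note: rat C6 glioma cells stably expressing human EP2 receptor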
# The depositor's hits bear a star; i = inactive; · = not tested or not shown; + = active, no number. The list is not random: actives were taken first. Their share in the collection is about 3.7%.
SMILES,PGE2 EP2 inh,GPR7 antag,EP2 mod,CHO parental Ca,OX1R antag-1,OX1R antag-2,EP2 confirm
COc1cccc(C2CC(c3ccccc3Cl)n3ncnc3N2)c1 (stereo unspecified),-1.0,2.3,-12.0,-3.6,19.3,-27.0,·
COC(=O)[C@H](C)N1C/C=C\COc2c(Cl)cc(Cl)cc2S1(=O)=O,·,·,·,-11.4,16.8,-8.4,·
COc1ccc(C2(C)NC(=O)N(CC(=O)NC3(C#N)CCCCC3)C2=O)cc1 (stereo unspecified),·,-9.8,·,0.4,10.7,-11.6,·
CNC(=O)c1ccc(NC(=O)CCc2c(C)noc2C)cc1,·,·,·,-3.8,4.8,5.9,·
O=C(CSc1nnc(Cc2ccccc2)n1Cc1ccco1)NC12CC3CC(CC(C3)C1)C2,-2.6,-0.6,62.6*,-22.8,16.9,2.9,i
Cn1c(=O)c(NC2CCCCC2)c2c3c(cccc31)C(=O)c1ccccc1-2,2.7,-3.0,65.3*,·,·,·,+
O=C(c1ccc(Cl)cc1)c1oc2ccccc2c1CS(=O)c1ccccc1 (stereo unspecified),0.6,0.1,71.2*,-29.5,32.3,-25.6,+
N#Cc1c(-c2ccco2)nc(SCC(=O)Nc2cccc(Cl)c2)[nH]c1=O,21.4,-5.8,63.7*,-7.3,-1.2,-8.5,i
CCOC(=O)CNC(=O)c1cnc(Nc2ccccc2OC)c2ccccc12,·,-15.1,·,-15.0,8.0,-37.3,·
Cc1c(C(=O)OCC(=O)Nc2ccc(N3CCOCC3)cc2)oc2ccccc12,·,·,·,20.7,20.3,-19.6,·
CCCCn1c(N)c(N(CCOC)C(=O)c2cc(-c3ccc(C)cc3)nc3ccccc23)c(=O)[nH]c1=O,·,·,·,-24.1,12.1,-9.9,·
O=S(=O)(N/N=C/c1ccc(N2CCOCC2)cc1)c1ccccc1,5.2,-3.8,16.6,5.3,7.3,-18.5,·
CC1=CCc2c(cc3oc(C)cc(=O)c3c2O)OC1,3.5,·,52.0,·,·,·,i
Cn1c2c(c(=O)n(C)c1=O)CN(CCCN1CCOCC1)CN2,6.1,3.8,-3.9,-6.1,4.2,-27.5,·
CCOC(=O)C1(C)NC(c2cccs2)C2C(=O)N(c3ccc(OC)cc3)C(=O)C21 (stereo unspecified),3.6,-12.4,16.8,-23.1,0.6,-9.9,·
C=CCn1c(-c2oc3nc(-c4ccccc4)cc(-c4ccccc4)c3c2N)n[nH]c1=S,3.6,-10.3,61.1*,-2.7,4.9,-11.2,i
COc1cccc2[nH]c3c(N4CCCCC4)ncnc3c12,3.9,-3.8,94.4*,-13.1,18.3,-25.5,+
COc1ccc(C)cc1S(=O)(=O)N(CC(=O)NC1CCCC1)c1ccc(F)cc1,·,0.1,·,-13.5,6.3,-26.6,·
COc1cnc(SCc2c(Cl)cccc2Cl)nc1Cl,6.1,22.2,73.6*,-20.1,10.3,-21.6,+
CCOC(=O)c1c(C)nc2ccccc2c1-c1ccccc1,4.5,-14.2,84.8*,-7.2,22.7,-21.0,+
CC(C)(C)c1ccc(S(=O)(=O)Nc2ccccn2)cc1,4.5,-3.9,8.8,-4.4,5.7,-20.3,·
CC1CCc2nc(NC(=O)CN3CCOCC3)sc2C1 (stereo unspecified),5.7,-16.6,8.5,-14.6,7.2,-8.9,·
CCCCOc1ccccc1Cn1c(=O)oc2ccccc21,7.8,-10.0,62.2*,-4.7,26.2,-28.1,+
N#Cc1cc(N)c(Nc2ccccc2)cc1C#N,21.4,-4.0,-14.3,3.1,35.0,9.3,·
CCC(Cc1ccccc1)NC(=O)Cn1cccc1C(=O)c1ccccc1 (stereo unspecified),·,6.0,·,-18.1,17.8,-15.7,·
Cc1ccc(Cn2c(Cc3ccccc3)nc3ccccc32)cc1,3.9,-5.2,80.0*,-1.0,31.8,-13.8,+
COc1ccc(OC)c(-c2cnc(OC(C)(C)C)nc2OC(C)(C)C)c1,7.8,-12.6,69.8*,-17.4,7.6,-12.3,i
Nc1[nH]c(=S)[nH]c(=O)c1-c1ccccc1,10.0,-17.0,-2.7,-0.7,12.2,-9.3,·
Cc1cccc(-n2c(CCn3nc(C)c([N+](=O)[O-])c3C)n[nH]c2=S)c1,11.3,3.7,61.5*,-13.3,6.5,-14.5,i
